Measurements reported in paper PMC12282580 (RSC Advances, 2025).

Tests used:
[1] = system: SW620 cells (colon cancer); assay: Cytotoxicity assay; assay type: cell-based; conditions: Homo sapiens, SW-620, 48 h, read-out: Cytotoxicity (IC50) SW620
[2] = system: SW620 human colon cancer cells; assay: Cell cycle analysis; assay type: cell-based; conditions: 5 μM, 24-hour treatment, effect less pronounced for 7d and 11d compared to SAHA
Summary of the method: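 Controls were untreated cells and vehicle-treated cells (DMSO 0.05%). Data shown as histograms plus bar graphs.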

[3] = system: SW620 human colon cancer cells; assay: Apoptosis assay; assay type: cell-based; conditions: 5 μM, 24-hour treatment, early apoptosis levels exceeding those observed with SAHA
Summary of the method: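 Annexin V-FITC/PI dual staining, with untreated and vehicle (DMSO 0.05%) controls. Data presented as histograms with accompanying bar graphs.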

SW620 cells = assay: Morphological changes; assay type: cell-based, human; conditions: 5 μM, 24-hour treatment
Summary of the method: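 SW620 cells exposed to test compound at 5 μM for 24 h, then photographed on an imaging system through 20× or 40× objectives to record morphology.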

[4] = system: MDA-MB-231 cells (breast cancer); assay: Cytotoxicity assay; assay type: cell-based, human; conditions: read-out: Cytotoxicity (IC50) MDA-MB-231; MDA-MB-231 breast cancer; 48h; MTT

Compound	IC50 [1]	other results
COc1cccc2c1C(=O)c1c(O)c3c(c(O)c1C2=O)C[C@@](O)(C(=O)CO)C[C@@H]3O[C@H]1C[C@H](N)[C@H](O)[C@H](C)O1 [ADR, adriamycin, reference compound]	0.56 ± 0.1 µM	
O=C(NO)c1ccc(Cn2cc(Cn3cnc4ccccc4c3=O)nn2)cc1 [Compound 7a, N-Hydroxy-4-((4-((4-oxoquinazolin-3(4H)-yl)methyl)-1H-1,2,3-triazol-1-yl)methyl)benzamide]	9.21 ± 0.72 µM	
Cc1ccc2ncn(Cc3cn(Cc4ccc(C(=O)NO)cc4)nn3)c(=O)c2c1 [Compound 7b, N-Hydroxy-4-((4-((6-methyl-4-oxoquinazolin-3(4H)-yl)methyl)-1H-1,2,3-triazol-1-yl)methyl)benzamide]	43.1 ± 4.55 µM	
Cc1ccc2c(=O)n(Cc3cn(Cc4ccc(C(=O)NO)cc4)nn3)cnc2c1 [Compound 7c, N-Hydroxy-4-((4-((7-methyl-4-oxoquinazolin-3(4H)-yl)methyl)-1H-1,2,3-triazol-1-yl)methyl)benzamide]	7.34 ± 0.94 µM	
O=C(NO)c1ccc(Cn2cc(Cn3cnc4ccc(Cl)cc4c3=O)nn2)cc1 [Compound 7d, 4-((4-((6-Chloro-4-oxoquinazolin-3(4H)-yl)methyl)-1H-1,2,3-triazol-1-yl)methyl)-N-hydroxybenzamide]	3.64 ± 0.31 µM	Cell cycle effect [2]: induced G2/M phase cell cycle arrest; Pro-apoptotic effect [3]: significantly induced early and late apoptosis; Morphological changes (SW620 cells): induced characteristic apoptotic morphological alterations
O=C(NO)c1ccc(Cn2cc(Cn3cnc4ccc(F)cc4c3=O)nn2)cc1 [Compound 7e, 4-((4-((6-Fluoro-4-oxoquinazolin-3(4H)-yl)methyl)-1H-1,2,3-triazol-1-yl)methyl)-N-hydroxybenzamide]	5.87 ± 1.55 µM	
O=C(NO)c1ccc(Cn2cc(Cn3cnc4cc(F)ccc4c3=O)nn2)cc1 [Compound 7f, 4-((4-((7-Fluoro-4-oxoquinazolin-3(4H)-yl)methyl)-1H-1,2,3-triazol-1-yl)methyl)-N-hydroxybenzamide]	8.23 ± 2.04 µM	
O=C(NO)c1ccc(Cn2cc(Cn3cnc4ccc(Br)cc4c3=O)nn2)cc1 [Compound 7g, 4-((4-((6-Bromo-4-oxoquinazolin-3(4H)-yl)methyl)-1H-1,2,3-triazol-1-yl)methyl)-N-hydroxybenzamide]	20.8 ± 5.32 µM	
O=C(NO)c1ccc(Cn2cc(Cn3cnc4cc(Br)ccc4c3=O)nn2)cc1 [Compound 7h, 4-((4-((7-Bromo-4-oxoquinazolin-3(4H)-yl)methyl)-1H-1,2,3-triazol-1-yl)methyl)-N-hydroxybenzamide]	3.77 ± 1.87 µM	
O=C(NO)c1ccc(Cn2cc(Cn3cnc4ccc(I)cc4c3=O)nn2)cc1 [Compound 7i, N-Hydroxy-4-((4-((6-iodo-4-oxoquinazolin-3(4H)-yl)methyl)-1H-1,2,3-triazol-1-yl)methyl)benzamide]	5.52 ± 1.04 µM	
O=C(/C=C/c1ccc(Cn2cc(Cn3cnc4ccccc4c3=O)nn2)cc1)NO [Compound 11a, (E)-N-Hydroxy-3-(4-((4-((4-oxoquinazolin-3(4H)-yl)methyl)-1H-1,2,3-triazol-1-yl)methyl)phenyl)acrylamide]	5.07 ± 2.92 µM	
Cc1ccc2ncn(Cc3cn(Cc4ccc(/C=C/C(=O)NO)cc4)nn3)c(=O)c2c1 [Compound 11b, (E)-N-Hydroxy-3-(4-((4-((6-methyl-4-oxoquinazolin-3(4H)-yl)methyl)-1H-1,2,3-triazol-1-yl)methyl)phenyl)acrylamide]	9.82 ± 2.46 µM	
Cc1ccc2c(=O)n(Cc3cn(Cc4ccc(/C=C/C(=O)NO)cc4)nn3)cnc2c1 [Compound 11c, (E)-N-Hydroxy-3-(4-((4-((7-methyl-4-oxoquinazolin-3(4H)-yl)methyl)-1H-1,2,3-triazol-1-yl)methyl)phenyl)acrylamide]	11.7 ± 4.39 µM	
O=C(/C=C/c1ccc(Cn2cc(Cn3cnc4ccc(Cl)cc4c3=O)nn2)cc1)NO [Compound 11d, (E)-3-(4-((4-((6-Chloro-4-oxoquinazolin-3(4H)-yl)methyl)-1H-1,2,3-triazol-1-yl)methyl)phenyl)-N-hydroxyacrylamide]	3.15 ± 0.33 µM	Cell cycle effect [2]: induced G2/M phase cell cycle arrest; Pro-apoptotic effect [3]: significantly induced early and late apoptosis; Morphological changes (SW620 cells): induced characteristic apoptotic morphological alterations
O=C(/C=C/c1ccc(Cn2cc(Cn3cnc4ccc(F)cc4c3=O)nn2)cc1)NO [Compound 11e, (E)-3-(4-((4-((6-Fluoro-4-oxoquinazolin-3(4H)-yl)methyl)-1H-1,2,3-triazol-1-yl)methyl)phenyl)-N-hydroxyacrylamide]	4.57 ± 3.54 µM	
O=C(/C=C/c1ccc(Cn2cc(Cn3cnc4cc(F)ccc4c3=O)nn2)cc1)NO [Compound 11f, (E)-3-(4-((4-((7-Fluoro-4-oxoquinazolin-3(4H)-yl)methyl)-1H-1,2,3-triazol-1-yl)methyl)phenyl)-N-hydroxyacrylamide]	5.34 ± 0.76 µM	
O=C(/C=C/c1ccc(Cn2cc(Cn3cnc4ccc(Br)cc4c3=O)nn2)cc1)NO [Compound 11g, (E)-3-(4-((4-((6-Bromo-4-oxoquinazolin-3(4H)-yl)methyl)-1H-1,2,3-triazol-1-yl)methyl)phenyl)-N-hydroxyacrylamide]	9.16 ± 0.08 µM	IC50 [4]: 9.07 ± 0.42 µM
O=C(/C=C/c1ccc(Cn2cc(Cn3cnc4cc(Br)ccc4c3=O)nn2)cc1)NO [Compound 11h, (E)-3-(4-((4-((7-Bromo-4-oxoquinazolin-3(4H)-yl)methyl)-1H-1,2,3-triazol-1-yl)methyl)phenyl)-N-hydroxyacrylamide]	5.73 ± 0.76 µM	IC50 [4]: 5.55 ± 0.18 µM
O=C(/C=C/c1ccc(Cn2cc(Cn3cnc4ccc(I)cc4c3=O)nn2)cc1)NO [Compound 11i, (E)-N-Hydroxy-3-(4-((4-((6-iodo-4-oxoquinazolin-3(4H)-yl)methyl)-1H-1,2,3-triazol-1-yl)methyl)phenyl)acrylamide]	28.5 ± 8.19 µM	
O=C(CCCCCCC(=O)Nc1ccccc1)NO [SAHA, suberoylanilide hydroxamic acid, reference compound]		Cell cycle effect [2]: induced G2/M phase cell cycle arrest
